SMILES strings stand for the structures.

T1 sequence (P08254 whole entry): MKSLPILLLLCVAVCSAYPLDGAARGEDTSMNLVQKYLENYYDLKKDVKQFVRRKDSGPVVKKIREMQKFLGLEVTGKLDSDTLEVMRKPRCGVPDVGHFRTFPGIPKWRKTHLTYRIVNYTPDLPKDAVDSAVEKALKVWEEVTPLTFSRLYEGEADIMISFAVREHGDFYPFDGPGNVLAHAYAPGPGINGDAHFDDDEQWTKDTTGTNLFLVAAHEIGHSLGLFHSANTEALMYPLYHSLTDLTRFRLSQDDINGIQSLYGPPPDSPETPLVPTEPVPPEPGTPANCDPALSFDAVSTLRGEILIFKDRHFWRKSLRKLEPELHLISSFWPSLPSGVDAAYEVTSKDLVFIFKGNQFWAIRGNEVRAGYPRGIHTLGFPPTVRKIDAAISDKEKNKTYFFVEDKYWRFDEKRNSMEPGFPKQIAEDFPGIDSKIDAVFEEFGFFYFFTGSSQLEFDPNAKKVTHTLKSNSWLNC

One assay concerns the target T1, Stromelysin-1 (Homo sapiens, UniProt P08254). The experiment in a line: Inhibition activity against recombinant human stromelysin (Matrix metalloprotease-3).
As a reminder, the Ki is the equilibrium dissociation constant of an inhibitor or competing ligand from its target. As for `COc1ccc(S(=O)(=O)NCC(=O)NO)cc1`, the Ki is 4400 nM.

As to `COc1ccc(S(=O)(=O)N(Cc2ccccc2)[C@H](Cc2ccccc2)C(=O)NO)cc1`, the Ki was 29 nM.

Consider `COc1ccc(S(=O)(=O)N(CCC(C)C)CC(=O)NO)cc1`, for which the Ki came out at 94 nM.

Turning to `COc1ccc(S(=O)(=O)N(Cc2ccccc2)C(C)C(=O)NO)cc1` (stereo not drawn), the Ki was 86 nM.

As to `COc1ccc(S(=O)(=O)N(Cc2ccccc2)[C@@H](C(=O)NO)C(C)C)cc1`, the Ki amounted to 34 nM.

With `COc1ccc(S(=O)(=O)N(CC(=O)NO)Cc2ccccc2)cc1`, the Ki was 70 nM.

Turning to `CC(C)CN(CC(=O)NO)S(=O)(=O)c1ccc(N(C)C)cc1`, the Ki came out at 4400 nM.

On to `COc1ccc(S(=O)(=O)N(Cc2ccccc2)[C@@H](C)C(=O)NO)cc1`, for which the Ki worked out at 141 nM.

For the compound `COc1ccc(CN(CC(=O)NO)S(=O)(=O)c2ccc(OC)cc2)cc1`, the Ki amounted to 104 nM.

On to `COc1ccc(S(=O)(=O)N(CC(=O)NO)Cc2ccc3ccccc3n2)cc1`, for which the Ki is 134 nM.

Take `COc1ccc(S(=O)(=O)N(CC(=O)NO)CC2CCCCC2)cc1`: the Ki amounted to 61 nM.

Consider `COc1ccc(S(=O)(=O)N(Cc2ccccc2)C(Cc2ccccc2)C(=O)NO)cc1` (stereo not drawn), for which the Ki was found to be 71 nM.

`COc1ccc(S(=O)(=O)N(Cc2ccccc2)[C@H](C)C(=O)NO)cc1`: the Ki turned out to be 36 nM.

As for `COc1ccc(S(=O)(=O)N(Cc2ccccc2)C(C(=O)NO)C(C)C)cc1` (stereo not drawn), the Ki stood at 92 nM.

For `COc1ccc(S(=O)(=O)N(Cc2ccccc2)[C@H](CC(C)C)C(=O)NO)cc1`, the Ki stood at 23 nM.

A further assay deals with T1, Stromelysin-1. The assay is described as follows: Inhibition activity against recombinant human stromelysin (Matrix metalloprotease-3) (Inactive). A digest of the protocol:
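Substance P (0.5 mM) cleaved by recombinant human stromelysin (8 μg, 2 units) for 30 min at 37 °C with test compound diluted from 10 mM stock into assay buffer. Reaction stopped with 10 mM EDTA. Substance P 7-11 fragment quantified by RP-8 HPLC. IC50 versus inhibitor-free control, mean of two independent measurements. Ki derived from mean IC50 by Waley's method.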
Take `CC(C)CN(CC(=O)NO)S(=O)(=O)c1ccc(C(C)(C)C)cc1`: the Ki entry is “Not Active”.

For the compound `CC(C)CN(CC(=O)NO)S(=O)(=O)c1ccc([N+](=O)[O-])cc1`, the Ki entry is recorded as “Not Active”.

In the case of `CC(C)CN(CC(=O)NO)S(=O)(=O)c1ccc(S(C)(=O)=O)cc1`, the Ki result is “Not Active”.
